Experimental data reported in PubChem BioAssay.
Results filed as inconclusive are left out.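 How the source made its calls, unless noted: active means viability increase at or above a cutoff of the median across tested compounds plus 3 SD (cut at about 8.5% in these data, passing the limit was not always enough); inconclusive means some gains above the cutoff, reason not given; inactive means the rest.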

Columns and labels:
[1] = OD615 S. cerevisiae growth inhibition, permissive medium, pilot counter-assay, permissive growth control for S. cerevisiae lifespan shortening project (AID 705;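 active means growth inhibition above 25% in both replicates, a cutoff set 3 SD above the mean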); settings: OD615, 24 h, at 10 µM, hits give high values
Outline: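 Test system: Saccharomyces cerevisiae strain carrying genetically modified DeaD replicative-lifespan system; buffer or medium: SC raffinose/galactose permissive medium; dosing: one dose 10 µM, DMSO 0.25% final; times: 24 h exposure, 30 °C; measured by: OD at 615 nm; read-out basis: growth inhibition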

[2] = Restrictive medium S. cerevisiae growth inhibition, OD615, pilot screen of yeast lifespan reduction project, restrictive growth control (AID 706;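 active means growth inhibition above a set limit, 3 SD over mean compound inhibition, in both replicates, cut at about 43% in these data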;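 further: modified DeaD lifespan yeast strain shifted to restrictive glucose medium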); settings: OD615, 48 h, at 10 µM, hits give high values
Outline: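 material = engineered S. cerevisiae DeaD strain | buffer or medium = glucose-based CSMM-D restrictive medium | dosing = one concentration, 10 µM final, 0.25% DMSO | schedule = 4 h pre-growth plus 48 h compound exposure, 30 °C | detection = OD615 absorbance reading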

[3] = viability gain of MRP-1-high H69AR cells under doxorubicin, pilot screen, MRP-1 activator project, CellTiter-Glo, duplicate (AID 807); settings: H69AR viability with doxorubicin, CellTiter-Glo luminescence; at 10 µM; hits give high values;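 further: compound pretreatment 18-22 h then 72 h combined with doxorubicin; 0% = doxorubicin alone and 100% = vehicle without doxorubicin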
[4] = growth suppression of beta-catenin knockout HCT116, pilot screen, human colon tumor cells (AID 823;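 active means cell viability at or below a set limit in both duplicate runs, the limit being the all-compound median minus 4 SD, cut at about 23% in these data, passing the limit was not always enough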;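 further: 0% = wells killed by 20 µM Hyamine and 100% = untreated DMSO cell wells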); settings: CellTiter-Glo, 60 h, at 10 µM, hits give low values
[5] = growth suppression of PTEN-deleted HCT116, pilot screen, cell-based, HCT116 clonal line, CellTiter-Glo (AID 824;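 active means viability at or below 27.92% in each of two runs, the all-compound median minus 4 SD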;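 further: 0% = 20 µM Hyamine control and 100% = vehicle cell control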); settings: 60 h, at 10 µM, hits give low values
[6] = inhibitors of the yeast RAM network, pilot screen, dse1pr::URA3 reporter, 5-FOA selection (AID 869;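 active means inhibition over a set limit, the all-compound mean plus 3 SD, in both replicate runs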;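 further: 0% = DMSO wells with no growth and 100% = 10 µM 1-NA-PP1 with full growth; RAM network block rescues cells from 5-FOA so hits raise OD615 growth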); settings: S. cerevisiae dse1pr::URA3 5-FOA growth, OD615, 2 d; at 10 µM; hits give high values; strain carries analog-sensitive mutant Cbk1 kinase
[7] = RAM signaling pathway blockade in yeast – S. cerevisiae, Pdr1DBD-CYC8 efflux-inhibited sensitized strain, primary screen (AID 1298;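 active means RAM network inhibition above 8.4% in each of two replicates, 3 SD over the compound average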;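 further: 0% = DMSO untreated cells without growth and 100% = 10 µM 1-NA-PP1 full growth; higher means more yeast growth rescued from 5-FOA killing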); settings: S. cerevisiae cbk1-as DSE1-URA3 strain, 5-FOA growth OD615, 2 d; at 50 µM; hits give high values

CSC1=NCCN1C(=O)COc1ccccc1
inactive: growth inhibition [1] 5.44% | growth inhibition [2] -6.09% | viability increase [3] 1.95% | viability [4] 97.8% | viability [5] 104% | inhibition [6] 1.57% | RAM network inhibition [7] 2.21%

COC(=O)C1=C(C)NC(=O)CC1c1cc2c(cc1Br)OCO2 (configuration not stated)
inactive: growth inhibition [1] 4.83% | growth inhibition [2] 7.57% | viability increase [3] -1.64% | viability [4] 106% | viability [5] 94.7% | inhibition [6] 1.42% | RAM network inhibition [7] 5.87%

COC(=O)C1=C(O)CSC1=Nc1cccc(C(F)(F)F)c1
inactive: growth inhibition [1] -1.75% | growth inhibition [2] 8.3% | viability increase [3] -0.93% | viability [4] 101% | viability [5] 96.3% | inhibition [6] 0.625% | RAM network inhibition [7] 3.1%

Cn1c(=O)oc2cc(S(=O)(=O)N3CCCC(C(=O)NCCN4CCOCC4)C3)ccc21 (configuration not stated)
inactive: growth inhibition [1] -1% | growth inhibition [2] 10.4% | viability increase [3] -0.15% | viability [4] 103% | viability [5] 108% | inhibition [6] 0.68% | RAM network inhibition [7] 4.15%

COc1ccccc1C1NC(=O)NC(C)=C1C(=O)OC1CCCCC1 (configuration not stated)
inactive: growth inhibition [1] -4.16% | growth inhibition [2] -6.71% | viability increase [3] 0.87% | viability [4] 97.5% | viability [5] 92.3% | inhibition [6] 2.65% | RAM network inhibition [7] 2.9%

COc1ccc(OC)c2sc(NC(=O)CCS(=O)(=O)c3ccccc3)nc12
inactive: growth inhibition [1] -8.91% | growth inhibition [2] -10.2% | viability increase [3] -8.72% | viability [4] 36.1% | viability [5] 44.3% | inhibition [6] 4.41% | RAM network inhibition [7] 11%

CN(C)c1ccc(NC(=O)c2cccc(N3C(=O)CCC3=O)c2)cc1
inactive: growth inhibition [1] 5.53% | growth inhibition [2] 4.7% | viability increase [3] 1.36% | viability [4] 106% | viability [5] 100% | inhibition [6] -0.005% | RAM network inhibition [7] 4.75%

CCOc1cc2[nH]c(=O)n(Cc3ccc(C(=O)NCCOC)cc3)c(=O)c2cc1OCC
inactive: growth inhibition [1] -16.2% | growth inhibition [2] -6.54% | viability increase [3] -1.54% | viability [4] 97.8% | viability [5] 95.2% | inhibition [6] 0.03% | RAM network inhibition [7] 6.22%

CCCCOc1ccccc1NC(=O)CC1SC(=NCC)N(CC)C1=O (configuration not stated)
inactive: growth inhibition [1] -9.35% | growth inhibition [2] -0.705% | viability increase [3] -2.29% | viability [4] 85.6% | viability [5] 81.3% | inhibition [6] 1.08% | RAM network inhibition [7] 2.04%

COCCCNC(=O)COc1cc(C)c(Cl)c(C)c1
inactive: growth inhibition [1] -3.79% | growth inhibition [2] -2.48% | viability increase [3] -1.76% | viability [4] 95.5% | viability [5] 96.3% | inhibition [6] -0.185% | RAM network inhibition [7] 1.45%

Cc1sc2nc(SCC(=O)OC(C)C)n(C)c(=O)c2c1C
inactive: growth inhibition [1] -2.81% | growth inhibition [2] 31.4% | viability increase [3] -1.84% | viability [4] 105% | viability [5] 94.8% | inhibition [6] 2.59% | RAM network inhibition [7] 2.75%

CC(C)(C)Nc1ncnc2c1cnn2-c1ccccc1
inactive: growth inhibition [1] -3.38% | growth inhibition [2] 17.3% | viability increase [3] 2% | viability [4] 92.3% | viability [5] 90.3% | inhibition [6] 1.31% | RAM network inhibition [7] -2.37%

CCOC(=O)CNC(=O)c1c2c(nc3ccccc13)CCCC2
inactive: growth inhibition [1] -6.83% | growth inhibition [2] -1.75% | viability increase [3] -5.37% | viability [4] 95.4% | viability [5] 88.2% | inhibition [6] 2.68% | RAM network inhibition [7] 5.74%

CCN(CC)c1ccc(NS(=O)(=O)c2ccc3c(c2)oc(=O)n3C)c(C)c1
inactive: growth inhibition [1] -8.04% | growth inhibition [2] -10.8% | viability increase [3] -2.73% | viability [4] 83.2% | viability [5] 72.6% | inhibition [6] 1.33% | RAM network inhibition [7] -0.57%

CCCn1c(CNC(=O)c2cccs2)nc2ccccc21
inactive: growth inhibition [1] -9.53% | growth inhibition [2] -7.64% | viability increase [3] -1.28% | viability [4] 101% | viability [5] 103% | inhibition [6] 2.32% | RAM network inhibition [7] 2.11%

CCOC(=O)C1=C(C)Nc2nc(C)nn2C1c1ccc(C)cc1 (configuration not stated)
inactive: growth inhibition [1] -0.5% | growth inhibition [2] 7.16% | viability increase [3] -1.84% | viability [4] 100% | viability [5] 97.8% | inhibition [6] 1.9% | RAM network inhibition [7] -0.2%

COc1ccccc1N(CC(=O)N1CCCCCC1)S(C)(=O)=O
inactive: growth inhibition [1] -11.6% | growth inhibition [2] -10.7% | viability increase [3] -1.57% | viability [4] 89.1% | viability [5] 92.5% | inhibition [6] 0.495% | RAM network inhibition [7] 2.63%

Cc1ccccc1S(=O)(=O)Cc1ccc(C(=O)N2CCN(C3CCCCC3)CC2)o1
inactive: growth inhibition [1] -9.92% | growth inhibition [2] -5.71% | viability increase [3] -1.48% | viability [4] 95.1% | viability [5] 89.6% | inhibition [6] 0.385% | RAM network inhibition [7] 4.62%

O=C(Nc1nccs1)c1cc(S(=O)(=O)N2CCOCC2)ccc1Cl
inactive: growth inhibition [1] -0.79% | growth inhibition [2] -2.65% | viability increase [3] -3.96% | viability [4] 97.8% | viability [5] 91% | inhibition [6] 1.35% | RAM network inhibition [7] 4.18%

CCOc1ccc(N(CC(=O)OC)S(=O)(=O)c2c(C)noc2C)cc1
inactive: growth inhibition [1] 3.84% | growth inhibition [2] -0.545% | viability increase [3] -1.21% | viability [4] 87.4% | viability [5] 95.1% | inhibition [6] -0.69% | RAM network inhibition [7] -0.31%

Cc1ccccc1-c1nc(CS(=O)CC(=O)NCc2ccccc2)c(C)o1 (configuration not stated)
inactive: growth inhibition [1] 0.295% | growth inhibition [2] 7.02% | viability increase [3] 1.37% | viability [4] 101% | viability [5] 101% | inhibition [6] 0.655% | RAM network inhibition [7] 4%

CCOC(=O)c1sc(NC(=O)C2CC2)cc1C
inactive: growth inhibition [1] -9.29% | growth inhibition [2] -0.985% | viability increase [3] 0.54% | viability [4] 99.5% | viability [5] 89.4% | inhibition [6] 2.37% | RAM network inhibition [7] 0.98%

CCOC(=O)N1CCN(C(=O)c2ccccc2NC(=O)COc2ccccc2C)CC1
inactive: growth inhibition [1] -9.27% | growth inhibition [2] 3.48% | viability increase [3] -1.77% | viability [4] 86.3% | viability [5] 82.2% | inhibition [6] 1.29% | RAM network inhibition [7] 5.67%

COc1cccc(C2CC(c3ccccc3OC)n3ncnc3N2)c1 (configuration not stated)
inactive: growth inhibition [1] -4.81% | growth inhibition [2] 8.07% | viability increase [3] -5.2% | viability [4] 90.1% | viability [5] 71.2% | inhibition [6] 0.455% | RAM network inhibition [7] -0.26%

Clc1ccc(C=NC23CN4CN(CN(C4)C2)C3)cc1
inactive: growth inhibition [1] 8.77% | growth inhibition [2] 6.34% | viability increase [3] -1.39% | viability [4] 102% | viability [5] 90.3% | inhibition [6] 1.11% | RAM network inhibition [7] 0.19%

COC(=O)C1=CN(C)C=C(C(=O)OC)C1c1ccsc1
inactive: growth inhibition [1] -5% | growth inhibition [2] -4.37% | viability increase [3] -0.22% | viability [4] 104% | viability [5] 89.3% | inhibition [6] 1.96% | RAM network inhibition [7] 0.41%

COc1cccc(CNC(=O)c2ccc(NC(=O)C3CCCO3)cc2)c1 (configuration not stated)
inactive: growth inhibition [1] -23.1% | growth inhibition [2] -16.5% | viability increase [3] 0.53% | viability [4] 95.1% | viability [5] 97.2% | inhibition [6] 1.14% | RAM network inhibition [7] 7.03%

c1ccc2[nH]c(-c3ccnc4ccccc34)nc2c1
inactive: growth inhibition [1] 0.915% | growth inhibition [2] -4.32% | viability increase [3] -4.45% | viability [4] 102% | viability [5] 95.9% | inhibition [6] 0.605% | RAM network inhibition [7] 2.99%

CCCS(=O)(=O)n1nc(-c2ccc(OC)cc2OC)cc1N
inactive: growth inhibition [1] -6.52% | growth inhibition [2] -22.5% | viability increase [3] -2.51% | viability [4] 101% | viability [5] 102% | inhibition [6] -0.255% | RAM network inhibition [7] 4.63%

CCN(CC)C(=O)C1CCN(S(=O)(=O)c2ccc(C3CNC(=O)C3)cc2)CC1 (configuration not stated)
inactive: growth inhibition [1] 3.76% | growth inhibition [2] -0.015% | viability increase [3] 0.02% | viability [4] 99.9% | viability [5] 106% | inhibition [6] 1.81% | RAM network inhibition [7] 2.47%

O=C1CC2CS(=O)(=O)CC2N1C1CCCCC1 (configuration not stated)
inactive: growth inhibition [1] -8.38% | growth inhibition [2] -13.2% | viability increase [3] -0.5% | viability [4] 107% | viability [5] 96% | inhibition [6] 0.495% | RAM network inhibition [7] 2.85%

CCOc1ccccc1NC(=O)C1Cc2ccccc2CN1S(C)(=O)=O (configuration not stated)
inactive: growth inhibition [1] -8.32% | growth inhibition [2] -7.46% | viability increase [3] -5.66% | viability [4] 82.9% | viability [5] 80.6% | inhibition [6] 0.37% | RAM network inhibition [7] 3%

c1ccc2c(c1)nc(NCC1CCCO1)c1nnnn12 (configuration not stated)
inactive: growth inhibition [1] -4.03% | growth inhibition [2] 4.6% | viability increase [3] -3.64% | viability [4] 101% | viability [5] 97.6% | inhibition [6] 1.34% | RAM network inhibition [7] 2.87%

CCC(C)Sc1nc2c(c(=O)[nH]c(=O)n2C)n1Cc1ccccc1Cl (configuration not stated)
inactive: growth inhibition [1] -0.795% | growth inhibition [2] 8.91% | viability increase [3] -1.95% | viability [4] 81.6% | viability [5] 82.2% | inhibition [6] 0.75% | RAM network inhibition [7] 4.89%

COc1ccc(NC(=O)CCCC2=NS(=O)(=O)c3ccccc3N2)cc1
inactive: growth inhibition [1] -8.46% | growth inhibition [2] -7.47% | viability increase [3] -3.01% | viability [4] 103% | viability [5] 99.3% | inhibition [6] 1.23% | RAM network inhibition [7] 3.11%

COc1ccc(C2C(C#N)=C(N)N3C(=C2C#N)Sc2ccccc23)cc1 (configuration not stated)
inactive: growth inhibition [1] -1.28% | growth inhibition [2] -4.12% | viability increase [3] -0.06% | viability [4] 98.9% | viability [5] 102% | inhibition [6] 1.09% | RAM network inhibition [7] 8.82%
